Measured values pooled from the literature.

| Structure (SMILES) | species | matrix | route | dose | setting | AUC(0-t) [ng·h/mL] |
| --- | --- | --- | --- | --- | --- | --- |
| Cc1cc(-c2ccnc3[nH]cc(F)c23)cc(F)c1[C@@]1(O)[C@H](C)CN(C2CCS(=O)(=O)CC2)C[C@@H]1C | male CD-1 mouse | plasma | oral | 3 mg/kg | – | 3220 |
| OCc1nc2ccc(NCc3ccc(C(F)(F)F)cc3)cc2[nH]1 | male BALB/c mouse | plasma | intravenous | 1 mg/kg | – | 482 |
| NCc1ccc(-c2nn(Cc3ccccc3)c3ccccc23)o1 | male CD-1 mouse | plasma | oral | 10 mg/kg | – | 891 |
| CO[C@H]1/C=C/O[C@@]2(C)Oc3c(C)c(O)c4c(c3C2=O)C2=NC3(CCN(CC(C)C)CC3)NC2=C(NC(=O)/C(C)=C\C=C\[C@H](C)[C@H](O)[C@@H](C)[C@@H](O)[C@@H](C)[C@H](OC(C)=O)[C@@H]1C)C4=O | female CD-1 mouse | plasma | oral | 10 mg/kg | – | 11200 |
| CN(C)C(=O)c1cc2cnc(Nc3ccc(-c4ccc5c(=O)cc(N6CCOCC6)oc5c4)cc3)nc2n1C1CCCC1.Cl | BALB/c mouse | plasma | intravenous | 2 mg/kg | – | 2790 |
| COC1=CC(c2ccc[nH]2)=N/C1=C\c1[nH]c(Cc2ccc(OC(F)(F)F)cc2)cc1Cc1ccc(OC(F)(F)F)cc1 | male CD-1 mouse | plasma | oral | 40 mg/kg | single dose | 84100 |
| NCc1ccc(-c2nn(Cc3ccncc3)c3ccccc23)o1 | male CD-1 mouse | plasma | intravenous | 5 mg/kg | – | 1050 |
| Cc1ncsc1-c1ccc([C@H](C)NC(=O)[C@@H]2C[C@@H](O)CN2C(=O)[C@@H](NC(=O)CCc2ccc(C#Cc3ccc(C(=O)NCCCn4cc(-c5ccc6c(c5)CCN6C(=O)Cc5cccc(OC(F)(F)F)c5)c5c(N)ncnc54)cc3)cn2)C(C)(C)C)cc1 | male C57BL/6 mouse | plasma | intravenous | 1 mg/kg | – | 6600 |
| Cc1ccc(OCC(=O)N[C@@H](Cc2c[nH]c3ccccc23)C(=O)OC(C)C)cc1 | male Sprague-Dawley mouse | plasma | intravenous | 10 mg/kg | – | 2460 |
| Cc1ncsc1-c1ccc([C@H](C)NC(=O)[C@@H]2C[C@@H](O)CN2C(=O)[C@@H](NC(=O)CCCCCCCCCCC(=O)NCCCn2cc(-c3ccc4c(c3)CCN4C(=O)Cc3cccc(OC(F)(F)F)c3)c3c(N)ncnc32)C(C)(C)C)cc1 | mouse | plasma | intravenous | 1 mg/kg | – | 835 |
| O=C1CCC(N2Cc3cc(C4CCN(Cc5ccccc5)CC4)ccc3C2=O)C(=O)N1 (stereo not shown) | male CD-1 mouse | plasma | intravenous | 1 mg/kg | – | 310 |
| Cc1ncsc1-c1ccc([C@H](CC(=O)N2CCN(c3ccc(C#Cc4ccc(C(=O)N5CCC(n6cc(-c7ccc8c(c7)CCN8C(=O)Cc7cccc(OC(F)(F)F)c7)c7c(N)ncnc76)CC5)cc4)cn3)CC2)NC(=O)[C@@H]2C[C@@H](O)CN2C(=O)[C@@H](NC(=O)C2(F)CC2)C(C)(C)C)cc1 | male C57BL/6 mouse | plasma | intravenous | 1 mg/kg | – | 7260 |
| CCCC[C@@H](NC(=O)[C@@H](Cc1cn(C(=O)OC)c2ccccc12)NC(=O)[C@H](CC(C)(C)C)NC(=O)N1[C@H](C)CCC[C@@H]1C)C(=O)O | male CD-1 mouse | plasma | intravenous | 3 mg/kg | – | 225 |
| COC1=CC(c2ccc[nH]2)=N/C1=C\c1cc(Cc2ccc(OC(F)(F)F)cc2)c(C)[nH]1.Cl | male CD-1 mouse | liver | oral | 40 mg/kg | single dose | 101000 |
| Cc1cc(-c2ccnc3[nH]cc(F)c23)cc(F)c1[C@@]1(O)[C@H](C)CN(C(=O)CN)C[C@@H]1C | male CD-1 mouse | plasma | oral | 3 mg/kg | – | 16900 |
| OCc1ccc(-c2nn(Cc3ccccc3)c3ccccc23)o1 | male CD-1 mouse | plasma | intraperitoneal | 30 mg/kg | – | 3370 |
| C[C@@H](CN1CCC(n2c(=O)[nH]c3cc(Cl)ccc32)CC1)NC(=O)c1ccc2ccccc2c1 | male CD-1 mouse | plasma | intravenous | 1 mg/kg | single dose | 11.9 |
| CCOC(=O)c1c(NC(=O)CNC(C)C)sc2c1CCCCC2 | male mouse | plasma | intraperitoneal | 5 mg/kg | single dose | 300 |
| Cc1nc2ccc(OCc3ccc(C(F)(F)F)cc3)cc2[nH]1 | male BALB/c mouse | plasma | intravenous | 1 mg/kg | – | 3800 |
